Measured values: ChEMBL document CHEMBL4251638, “Amino acid conjugated antimicrobial drugs: Synthesis, lipophilicity- activity relationship, antibacterial and urease inhibition activity” (Eur J Med Chem, 2018)
Values after ≈ are worked out from the molar mass of the structure shown. Active and inactive are the calls of the source. No cut-off for these calls is given here.

What was measured:
Staphylococcus aureus = assay: Antibacterial activity against Staphylococcus aureus ATCC 6538 after overnight incubation by microbroth dilution method; assay type: functional
Summary of the method: (§1)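 Strains grown on nutrient agar, 37°C, 24 h. Inoculum from colony in nutrient broth, 24 h at 37°C, adjusted to McFarland 0.5, about 5 × 10^4 CFU/ml per well. DMSO stocks (4 mg/mL) serially diluted in nutrient broth to final 256 to 0.16 µg/mL. Incubated overnight at 37°C. MIC90 is the lowest concentration inhibiting growth. DMSO 1% final as negative control. Run in triplicate.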

Bacillus spizizenii = assay: Antibacterial activity against Bacillus subtilis ATCC 6633 after overnight incubation by microbroth dilution method; assay type: functional; summary of the method: as §1
Escherichia coli = assay: Antibacterial activity against Escherichia coli ATCC 25922 after overnight incubation by microbroth dilution method; assay type: functional; summary of the method: as §1
Salmonella typhimurium [1] = assay: Antibacterial activity against Salmonella typhimurium ATCC 14028 after overnight incubation by microbroth dilution method; assay type: functional, Salmonella enterica subsp. enterica serovar Typhimurium; settings: Salmonella enterica
Pseudomonas aeruginosa = assay: Antibacterial activity against Pseudomonas aeruginosa ATCC 15442 after overnight incubation by microbroth dilution method; assay type: functional; summary of the method: as §1
[2] = Inhibition of Bacillus pasteurii urease using urea as substrate measured after 20 mins by phenol reagent based assay; parameters: species or system Sporosarcina pasteurii
Summary of the method: (§2)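 Indophenol method. Enzyme incubated with compound in buffer containing 100 mM urea at 30 °C for 20 min. Phenol reagent (1% w/v phenol, 0.005% w/v sodium nitroprusside) then alkali reagent (0.5% w/v NaOH, 0.1% v/v […]) added. Absorbance read at 630 nm as change per min. Thiourea was the reference inhibitor.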

Salmonella typhimurium [3] = settings: Salmonella enterica subsp. enterica serovar Typhimurium; ATCC 14028
Sporosarcina pasteurii = assay: Inhibition of Bacillus pasteurii urease using urea as substrate measured after 20 mins by phenol reagent based assay relative to control; summary of the method: as §2

SMILES | MIC90 (Staphylococcus aureus) | MIC90 (Bacillus spizizenii) | MIC90 (Escherichia coli) | MIC90 (Salmonella typhimurium [1]) [µM] | MIC90 (Pseudomonas aeruginosa) | IC50 [2] [µM] | MIC90 (Salmonella typhimurium [3]) | inhibition (Sporosarcina pasteurii) [%]
COc1cc(Cc2cnc(N)nc2NC(=O)C(N)Cc2c[nH]c3ccccc23)cc(OC)c1OC (configuration not stated) | 134 µM (≈ 64 µg/mL) | 224 µM (≈ 107 µg/mL) | 67.1 µM (≈ 32 µg/mL) | 55.8 (≈ 26.6 µg/mL) | 67.1 µM (≈ 32 µg/mL) | 35.1 | – | –
NC(Cc1c[nH]c2ccccc12)C(=O)NNC(=O)c1ccncc1 (configuration not stated) | 98.9 µM (≈ 32 µg/mL) | 98.9 µM (≈ 32 µg/mL) | 528 µM (≈ 171 µg/mL) | 792 (≈ 256 µg/mL) | 660 µM (≈ 213 µg/mL) | 37 | – | –
COc1nc(NNC(=O)c2ccncc2)nc(OC(=O)C(N)Cc2c[nH]c3ccccc23)n1 (configuration not stated) | 47.5 µM (≈ 21.3 µg/mL) | 71 µM (≈ 31.8 µg/mL) | 36 µM (≈ 16.1 µg/mL) | 36 (≈ 16.1 µg/mL) | 60 µM (≈ 26.9 µg/mL) | 37.3 | – | –
CC(C)C(N)C(=O)NNC(=O)c1ccncc1 (configuration not stated) | inactive | inactive | inactive | – | inactive | 48.6 | inactive | –
COc1nc(Nc2nc(N)ncc2Cc2cc(OC)c(OC)c(OC)c2)nc(OC(=O)C(N)C(C)C)n1 (configuration not stated) | 166 µM (≈ 85.3 µg/mL) | 124 µM (≈ 64 µg/mL) | 62.2 µM (≈ 32 µg/mL) | 82.8 (≈ 42.6 µg/mL) | 51.7 µM (≈ 26.6 µg/mL) | 19.3 | – | –
COc1nc(OC(=O)C(N)Cc2c[nH]c3ccccc23)nc(Oc2c(OC)cc(Cc3cnc(N)nc3N)cc2OC)n1 (configuration not stated) | 3.4 µM (≈ 2 µg/mL) | 6.8 µM (≈ 4 µg/mL) | 1.1 µM (≈ 0.646 µg/mL) | 2.3 (≈ 1.35 µg/mL) | 1.4 µM (≈ 0.823 µg/mL) | 11.5 | – | –
NC(N)=S [THIOUREA] | – | – | – | – | – | 21 | – | –
CC[C@H]1OC(=O)[C@H](C)[C@@H](O[C@H]2C[C@@](C)(OC)[C@@H](O)[C@H](C)O2)[C@H](C)[C@@H](O[C@@H]2O[C@H](C)C[C@H](N(C)C)[C@H]2O)[C@](C)(O)C[C@@H](C)/C(=N\OCOCCOC)[C@H](C)[C@@H](O)[C@]1(C)O [ROXITHROMYCIN] | 0.6 µM (≈ 0.502 µg/mL) | 0.6 µM (≈ 0.502 µg/mL) | 0.6 µM (≈ 0.502 µg/mL) | – | 0.3 µM (≈ 0.251 µg/mL) | – | – | –
COc1cc(Cc2cnc(N)nc2N)cc(OC)c1OC [TRIMETHOPRIM] | 22.7 µM (≈ 6.59 µg/mL) | – | 55.1 µM (≈ 16 µg/mL) | – | – | – | – | –
NC(Cc1ccccc1)C(=O)NNC(=O)c1ccncc1 (configuration not stated) | inactive | inactive | inactive | – | inactive | 21.1 | inactive | –
COc1nc(OCCn2c([N+](=O)[O-])cnc2C)nc(OC(=O)C(N)C(C)C)n1 (configuration not stated) | 81 µM (≈ 32 µg/mL) | 81 µM (≈ 32 µg/mL) | 67.3 µM (≈ 26.6 µg/mL) | 81 (≈ 32 µg/mL) | 54 µM (≈ 21.4 µg/mL) | 19.5 | – | –
Cc1ncc([N+](=O)[O-])n1CCOC(=O)C(N)Cc1c[nH]c2ccccc12 (configuration not stated) | 179 µM (≈ 64 µg/mL) | 239 µM (≈ 85.4 µg/mL) | 74.4 µM (≈ 26.6 µg/mL) | 89.5 (≈ 32 µg/mL) | 119 µM (≈ 42.6 µg/mL) | 13.6 | – | –
COc1nc(OCCn2c([N+](=O)[O-])cnc2C)nc(OC(=O)C(N)Cc2ccccc2)n1 (configuration not stated) | 24 µM (≈ 10.6 µg/mL) | 18 µM (≈ 7.98 µg/mL) | 7.4 µM (≈ 3.28 µg/mL) | 18 (≈ 7.98 µg/mL) | 9 µM (≈ 3.99 µg/mL) | 11.4 | – | –
COc1nc(Nc2nc(N)ncc2Cc2cc(OC)c(OC)c(OC)c2)nc(OC(=O)C(N)Cc2ccccc2)n1 (configuration not stated) | 303 µM (≈ 171 µg/mL) | 228 µM (≈ 128 µg/mL) | 47.3 µM (≈ 26.6 µg/mL) | 56.8 (≈ 32 µg/mL) | 28.4 µM (≈ 16 µg/mL) | 13.8 | – | –
Cc1ncc([N+](=O)[O-])n1CCOC(=O)C(N)C(C)C (configuration not stated) | 118 µM (≈ 32 µg/mL) | 158 µM (≈ 42.7 µg/mL) | 473 µM (≈ 128 µg/mL) | 632 (≈ 171 µg/mL) | 474 µM (≈ 128 µg/mL) | 29.5 | – | –
COc1nc(Nc2nc(N)ncc2Cc2cc(OC)c(OC)c(OC)c2)nc(OC(=O)C(N)Cc2c[nH]c3ccccc23)n1 (configuration not stated) | 213 µM (≈ 128 µg/mL) | 213 µM (≈ 128 µg/mL) | 53.2 µM (≈ 32 µg/mL) | 53.2 (≈ 32 µg/mL) | 53.2 µM (≈ 32 µg/mL) | 12 | – | –
COc1nc(OCCn2c([N+](=O)[O-])cnc2C)nc(OC(=O)C(N)Cc2c[nH]c3ccccc23)n1 (configuration not stated) | 16.5 µM (≈ 7.96 µg/mL) | 13 µM (≈ 6.27 µg/mL) | 2 µM (≈ 0.965 µg/mL) | 6.8 (≈ 3.28 µg/mL) | 4 µM (≈ 1.93 µg/mL) | 16.3 | – | –
COc1nc(OC(=O)C(N)C(C)C)nc(Oc2c(OC)cc(Cc3cnc(N)nc3N)cc2OC)n1 (configuration not stated) | 10.6 µM (≈ 5.31 µg/mL) | 7.9 µM (≈ 3.95 µg/mL) | 6.6 µM (≈ 3.3 µg/mL) | 15.9 (≈ 7.96 µg/mL) | 6.6 µM (≈ 3.3 µg/mL) | 6.23 | – | –
COc1cc(Cc2cnc(N)nc2NC(=O)C(N)C(C)C)cc(OC)c1OC (configuration not stated) | 82.2 µM (≈ 32 µg/mL) | 68.3 µM (≈ 26.6 µg/mL) | 164 µM (≈ 64 µg/mL) | 219 (≈ 85.3 µg/mL) | 137 µM (≈ 53.3 µg/mL) | 52.4 | – | –
COc1nc(OC(=O)C(N)Cc2ccccc2)nc(Oc2c(OC)cc(Cc3cnc(N)nc3N)cc2OC)n1 (configuration not stated) | 12 µM (≈ 6.58 µg/mL) | 19.3 µM (≈ 10.6 µg/mL) | 3.6 µM (≈ 1.97 µg/mL) | 7.3 (≈ 4 µg/mL) | 6 µM (≈ 3.29 µg/mL) | 8.33 | – | –
O=C(O)c1cn(C2CC2)c2cc(N3CCNCC3)c(F)cc2c1=O [CIPROFLOXACIN] | 30.2 µM (≈ 10 µg/mL) | 30.2 µM (≈ 10 µg/mL) | 30.2 µM (≈ 10 µg/mL) | – | 30.2 µM (≈ 10 µg/mL) | – | – | –
NNC(=O)c1ccncc1 | inactive | inactive | inactive | – | inactive | – | inactive | –
COc1nc(NNC(=O)c2ccncc2)nc(OC(=O)C(N)Cc2ccccc2)n1 (configuration not stated) | 104 µM (≈ 42.6 µg/mL) | 156 µM (≈ 63.9 µg/mL) | 52 µM (≈ 21.3 µg/mL) | 78 (≈ 31.9 µg/mL) | 65 µM (≈ 26.6 µg/mL) | 31 | – | –
COc1cc(Cc2cnc(N)nc2NC(=O)C(N)Cc2ccccc2)cc(OC)c1OC (configuration not stated) | 244 µM (≈ 107 µg/mL) | 244 µM (≈ 107 µg/mL) | 73.1 µM (≈ 32 µg/mL) | 97.4 (≈ 42.6 µg/mL) | 73.1 µM (≈ 32 µg/mL) | 31.3 | – | –
Cc1ncc([N+](=O)[O-])n1CCOC(=O)C(N)Cc1ccccc1 (configuration not stated) | 50.3 µM (≈ 16 µg/mL) | 83.6 µM (≈ 26.6 µg/mL) | 201 µM (≈ 64 µg/mL) | 201 (≈ 64 µg/mL) | 268 µM (≈ 85.3 µg/mL) | 27.4 | – | –
Cc1ncc([N+](=O)[O-])n1CCO | inactive | inactive | inactive | – | inactive | – | – | 13
COc1nc(NNC(=O)c2ccncc2)nc(OC(=O)C(N)C(C)C)n1 (configuration not stated) | 118 µM (≈ 42.6 µg/mL) | 177 µM (≈ 64 µg/mL) | 59 µM (≈ 21.3 µg/mL) | 74 (≈ 26.7 µg/mL) | 74 µM (≈ 26.7 µg/mL) | 29.3 | – | –
